From ChEMBL document CHEMBL4261552, “4-Hydroxy-N-[3,5-bis(trifluoromethyl)phenyl]-1,2,5-thiadiazole-3-carboxamide: a novel inhibitor of the canonical NF-κB cascade” (Medchemcomm, 2017)

How the values were obtained:
[1] = biological target: T1, Inhibitor of nuclear factor kappa-B kinase subunit beta (Homo sapiens, UniProt O14920); assay: Inhibition of human IKKbeta using ERLLDDRHDSGLDSMKDEE as substrate after 60 mins in presence of ATP by ADP-Glo kinase assay
T1 sequence (O14920 whole entry): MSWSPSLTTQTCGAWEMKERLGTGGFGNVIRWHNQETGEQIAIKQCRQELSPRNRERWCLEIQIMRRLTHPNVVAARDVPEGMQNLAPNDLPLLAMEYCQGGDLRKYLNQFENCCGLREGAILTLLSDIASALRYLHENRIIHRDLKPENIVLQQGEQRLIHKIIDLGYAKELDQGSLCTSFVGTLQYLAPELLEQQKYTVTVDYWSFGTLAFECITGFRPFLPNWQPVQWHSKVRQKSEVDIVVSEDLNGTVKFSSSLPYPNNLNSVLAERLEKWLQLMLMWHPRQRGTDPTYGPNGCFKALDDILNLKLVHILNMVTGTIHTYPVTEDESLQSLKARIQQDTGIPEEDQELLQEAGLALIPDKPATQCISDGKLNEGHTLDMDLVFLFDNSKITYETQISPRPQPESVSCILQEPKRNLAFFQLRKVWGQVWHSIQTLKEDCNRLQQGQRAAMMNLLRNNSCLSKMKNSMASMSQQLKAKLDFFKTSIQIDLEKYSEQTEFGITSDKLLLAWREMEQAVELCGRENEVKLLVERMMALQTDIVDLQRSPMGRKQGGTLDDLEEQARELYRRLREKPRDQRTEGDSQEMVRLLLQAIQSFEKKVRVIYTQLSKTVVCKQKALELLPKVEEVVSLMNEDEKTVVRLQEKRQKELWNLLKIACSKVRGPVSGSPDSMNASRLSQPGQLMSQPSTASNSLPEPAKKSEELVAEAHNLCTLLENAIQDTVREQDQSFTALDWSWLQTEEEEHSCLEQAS

[2] = biological target: T2, Inhibitor of nuclear factor kappa-B kinase subunit beta (Homo sapiens) (UniProt O14920); assay: Inhibition of human IKKbeta at 100 uM using ERLLDDRHDSGLDSMKDEE as substrate after 60 mins in presence of ATP by ADP-Glo kinase assay relative to control
T2 sequence (whole entry): T1 sequence (O14920 whole entry)

[3] = biological target: T3, Inhibitor of nuclear factor kappa-B kinase subunit alpha (Homo sapiens, UniProt O15111); assay: Inhibition of human IKKalpha using ERLLDDRHDSGLDSMKDEE as substrate after 60 mins in presence of ATP by ADP-Glo kinase assay
T3 sequence (O15111 whole entry): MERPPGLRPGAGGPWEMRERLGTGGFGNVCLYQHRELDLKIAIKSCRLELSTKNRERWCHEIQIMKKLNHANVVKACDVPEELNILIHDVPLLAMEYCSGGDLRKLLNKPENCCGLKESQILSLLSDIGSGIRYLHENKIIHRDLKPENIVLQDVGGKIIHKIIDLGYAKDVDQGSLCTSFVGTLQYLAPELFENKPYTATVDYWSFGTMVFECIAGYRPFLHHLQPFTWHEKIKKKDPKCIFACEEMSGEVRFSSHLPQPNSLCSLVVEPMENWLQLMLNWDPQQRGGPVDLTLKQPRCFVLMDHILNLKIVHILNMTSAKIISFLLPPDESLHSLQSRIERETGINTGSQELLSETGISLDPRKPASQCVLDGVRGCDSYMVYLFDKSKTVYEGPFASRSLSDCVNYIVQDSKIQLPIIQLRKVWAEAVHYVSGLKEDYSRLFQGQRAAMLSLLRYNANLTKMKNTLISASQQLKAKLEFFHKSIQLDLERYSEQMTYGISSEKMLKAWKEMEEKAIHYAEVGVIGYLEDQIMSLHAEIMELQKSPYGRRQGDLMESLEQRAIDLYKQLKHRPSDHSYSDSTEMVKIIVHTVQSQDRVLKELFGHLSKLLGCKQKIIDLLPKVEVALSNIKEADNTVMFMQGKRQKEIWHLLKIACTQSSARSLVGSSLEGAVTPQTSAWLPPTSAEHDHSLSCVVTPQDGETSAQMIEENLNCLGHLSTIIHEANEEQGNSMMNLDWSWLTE

[4] = biological target: T4, Inhibitor of nuclear factor kappa-B kinase subunit alpha (Homo sapiens) (UniProt O15111); assay: Inhibition of human IKKalpha at 100 uM using ERLLDDRHDSGLDSMKDEE as substrate after 60 mins in presence of ATP by ADP-Glo kinase assay relative to control
T4 sequence (whole entry): T3 sequence (O15111 whole entry)

[5] = biological target: T5, Inhibitor of nuclear factor kappa-B kinase subunit epsilon (Homo sapiens, UniProt Q14164); assay: Inhibition of human IKKepsilon using ERLLDDRHDSGLDSMKDEE as substrate after 60 mins in presence of ATP by ADP-Glo kinase assay
T5 sequence (Q14164 whole entry): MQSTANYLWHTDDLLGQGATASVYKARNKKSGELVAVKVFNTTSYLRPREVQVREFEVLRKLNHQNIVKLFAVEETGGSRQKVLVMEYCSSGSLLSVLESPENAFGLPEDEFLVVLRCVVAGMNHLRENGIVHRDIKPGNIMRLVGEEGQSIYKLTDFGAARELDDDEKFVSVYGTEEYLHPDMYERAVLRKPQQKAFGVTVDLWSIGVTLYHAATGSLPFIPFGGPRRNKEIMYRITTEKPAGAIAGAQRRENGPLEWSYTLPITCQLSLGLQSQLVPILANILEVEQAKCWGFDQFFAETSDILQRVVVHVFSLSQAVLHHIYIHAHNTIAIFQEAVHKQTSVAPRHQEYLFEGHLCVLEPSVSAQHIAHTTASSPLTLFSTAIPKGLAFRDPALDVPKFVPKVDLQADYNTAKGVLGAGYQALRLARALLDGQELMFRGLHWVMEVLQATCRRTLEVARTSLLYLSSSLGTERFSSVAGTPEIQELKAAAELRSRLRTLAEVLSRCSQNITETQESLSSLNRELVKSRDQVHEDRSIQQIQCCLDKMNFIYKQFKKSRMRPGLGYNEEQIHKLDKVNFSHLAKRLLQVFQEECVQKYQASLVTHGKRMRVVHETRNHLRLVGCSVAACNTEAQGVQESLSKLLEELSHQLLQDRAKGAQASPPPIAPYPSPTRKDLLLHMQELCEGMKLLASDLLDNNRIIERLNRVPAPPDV

[6] = biological target: T6, Inhibitor of nuclear factor kappa-B kinase subunit epsilon (Homo sapiens) (UniProt Q14164); assay: Inhibition of human IKKepsilon at 100 uM using ERLLDDRHDSGLDSMKDEE as substrate after 60 mins in presence of ATP by ADP-Glo kinase assay relative to control
T6 sequence (whole entry): T5 sequence (Q14164 whole entry)

[7] = biological target: T7, Mitogen-activated protein kinase kinase kinase 14 (Homo sapiens, UniProt Q99558); assay: Inhibition of human NIK using AKDVDQGSLCTSFVGTLQY as substrate after 60 mins in presence of ATP by ADP-Glo kinase assay
Target sequence in this assay (Q99558 whole entry): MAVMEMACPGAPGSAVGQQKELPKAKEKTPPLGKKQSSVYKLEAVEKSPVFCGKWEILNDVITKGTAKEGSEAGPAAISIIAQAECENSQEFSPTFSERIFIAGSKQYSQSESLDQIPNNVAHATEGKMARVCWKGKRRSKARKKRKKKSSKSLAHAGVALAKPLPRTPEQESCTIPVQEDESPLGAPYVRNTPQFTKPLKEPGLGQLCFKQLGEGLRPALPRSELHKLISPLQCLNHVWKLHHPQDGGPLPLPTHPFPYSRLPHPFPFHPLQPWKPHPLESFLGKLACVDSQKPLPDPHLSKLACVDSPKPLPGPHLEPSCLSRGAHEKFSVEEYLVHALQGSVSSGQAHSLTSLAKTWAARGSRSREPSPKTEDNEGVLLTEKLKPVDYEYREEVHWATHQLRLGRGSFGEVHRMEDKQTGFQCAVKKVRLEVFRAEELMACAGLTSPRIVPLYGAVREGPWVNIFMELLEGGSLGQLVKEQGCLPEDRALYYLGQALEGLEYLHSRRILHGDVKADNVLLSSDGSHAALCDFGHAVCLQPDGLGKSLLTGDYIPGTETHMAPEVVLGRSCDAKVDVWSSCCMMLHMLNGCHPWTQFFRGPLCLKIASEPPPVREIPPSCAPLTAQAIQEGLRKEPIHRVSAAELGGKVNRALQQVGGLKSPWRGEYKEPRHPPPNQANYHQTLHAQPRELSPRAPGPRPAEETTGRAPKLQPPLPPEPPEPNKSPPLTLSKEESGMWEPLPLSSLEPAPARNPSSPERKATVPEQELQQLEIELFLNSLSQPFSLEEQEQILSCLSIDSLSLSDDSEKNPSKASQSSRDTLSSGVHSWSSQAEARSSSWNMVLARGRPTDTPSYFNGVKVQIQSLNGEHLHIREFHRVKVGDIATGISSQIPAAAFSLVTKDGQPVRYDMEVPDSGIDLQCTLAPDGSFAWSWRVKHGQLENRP

[8] = biological target: T7, Mitogen-activated protein kinase kinase kinase 14; assay: Inhibition of human NIK at 100 uM using AKDVDQGSLCTSFVGTLQY as substrate after 60 mins in presence of ATP by ADP-Glo kinase assay relative to control
Target sequence in this assay (Q99558 whole entry, looked up): as the sequence (Q99558 whole entry) above

[9] = biological target: T1, Inhibitor of nuclear factor kappa-B kinase subunit beta; assay: Inhibition of IKK-beta in human Jurkat cells assessed as reduction in TNFalpha-stimulated IkBalpha degradation preincubated for 60 mins followed by TNFalpha stimulation for 20 mins by immunoblot analysis; assay type: cell-based
[10] = test system: Jurkat; assay: Inhibition of TNFalpha-activated canonical NF-kB signaling pathway in human Jurkat cells assessed as residual activity at 1 uM after 6 hrs by luciferase reporter gene assay relative to control; assay type: cell-based
Outline: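 Jurkat cells nucleofected with 3 µg of NF-κB-RE firefly luciferase and TK-Renilla plasmids (10:1), then cultured 24 h at 37 °C. Compound added for a further 6 h, with TNFα in the last 20 min. Firefly luminescence normalized to Renilla and expressed as % of DMSO+TNFα control; mean ± SD of three experiments.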

[11] = test system: MDA-MB-231; assay: Inhibition of constitutively activated canonical NF-kB signaling pathway in human MDA-MB-231 cells assessed as residual activity at 10 uM after 6 hrs by luciferase reporter gene assay relative to control; assay type: cell-based
Outline: (§1)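 MDA-MB-231 cells (constitutive NF-κB) nucleofected with 3 µg of NF-κB-RE firefly luciferase plus TK-Renilla plasmids (10:1), then cultured 24 h. Compound added for a further 6 h or 24 h, without stimulus. Firefly/Renilla ratio expressed as % of DMSO-treated control; mean ± SD of three independent experiments.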

[12] = test system: MDA-MB-231; assay: Inhibition of constitutively activated canonical NF-kB signaling pathway in human MDA-MB-231 cells assessed as residual activity at 10 uM after 24 hrs by luciferase reporter gene assay relative to control; assay type: cell-based; outline: as §1
[13] = test system: MDA-MB-231; assay: Antiproliferative activity against human MDA-MB-231 cells assessed as DNA content after 72 hrs by Hoechst 33258 staining based fluorescence assay; assay type: functional, cell-based; conditions: MDA-MB-231, 72 h
Outline: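 MDA-MB-231 cells (5 x 10³/well) grown in DMEM with 10% FBS and exposed to 0.001 - 200 µM compound or DMSO vehicle for 72 h. Cells were washed with PBS and lysed in 0.02% SDS in SSC buffer for 1 h at 37 °C. Hoechst 33258 (1 µg/mL) was then added and fluorescence read at ex 355/em 460 nm. IC50 taken by nonlinear regression; mean ± SD of three independent experiments.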

[14] = test system: MDA-MB-231; assay: Cytotoxicity against human MDA-MB-231 cells after 72 hrs by CellTox green assay; assay type: cell-based; conditions: MDA-MB-231, 72 h
Outline: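 MDA-MB-231 cells (5×10^3/well) exposed to 0.001 - 100 µM compound or DMSO vehicle for 72 h. Membrane-integrity loss read by CellTox green fluorescence. IC50 taken by nonlinear regression; mean ± SD of three independent experiments.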

Row | Compound | IC50 [1] [µM] | inhibition [2] [%] | IC50 [3] [µM] | inhibition [4] [%] | IC50 [5] [µM] | inhibition [6] [%] | IC50 [7] [µM] | inhibition [8] [%] | IC50 [9] [µM] | Activity [10] [%] | Activity [11] [%] | Activity [12] [%] | IC50 [13] [µM] | IC50 [14] [µM]
1 | COc1nsnc1C(=O)Nc1cc(C(F)(F)F)cc(C(F)(F)F)c1 | > 100 | 8.51 | > 100 | 24.1 | > 100 | 21.9 | > 100 | -1.9 | > 100 |  |  |  |  | 
2 | O=C(Nc1cc(C(F)(F)F)cc(C(F)(F)F)c1)c1nonc1O | > 100 | 12.2 | > 100 | 18.6 | 58.5 |  | > 100 | 19.3 | 6.93 |  |  |  |  | 
3 | Cc1c(C(=O)Nc2cc(C(F)(F)F)cc(C(F)(F)F)c2)c(O)nn1C | > 100 | 13.9 | > 100 | 13.2 | > 100 | 14.2 | > 100 | 24.1 | 1.32 |  |  |  |  | 
4 | Nc1nonc1C(=O)Nc1cc(C(F)(F)F)cc(C(F)(F)F)c1 | > 100 | 31.6 | > 100 | 29.3 | 44.8 |  | > 100 | -9.2 | > 100 |  |  |  |  | 
5 | O=C(Nc1cccc(C(F)(F)F)c1)c1nonc1O | > 100 | 2.06 | > 100 | -2.5 | > 100 | 32.1 | > 100 | 11.8 | 1.72 |  |  |  |  | 
6 | Cn1cc(C(=O)Nc2cc(C(F)(F)F)cc(C(F)(F)F)c2)c(O)n1 | > 100 | 12.7 | > 100 | 12.1 | > 100 | 17.2 | > 100 | 7.23 | 25.9 |  |  |  |  | 
7 | O=C(Nc1cccc(C(F)(F)F)c1)c1nsnc1O | > 100 | -0.94 | 35.5 |  | > 100 | 25.8 | > 100 | -1.1 | > 100 |  |  |  |  | 
8 | O=C(Nc1cc(Cl)cc2c1[nH]c1cnccc12)c1cccnc1 | 0.087 |  | > 100 |  | > 100 |  | > 100 |  | 0.186 | 38.1 | 19.5 | 8.67 | 0.9 | > 100
9 | Cn1nc(O)c(C(=O)Nc2cc(C(F)(F)F)cc(C(F)(F)F)c2)n1 | > 100 | 5.19 | > 100 | 46.9 | > 100 | 6.92 | > 100 | 9.1 | > 100 |  |  |  |  | 
10 | O=C(Nc1cc(C(F)(F)F)cc(C(F)(F)F)c1)c1n[nH]nc1O | > 100 | 5.14 | > 100 | 24.5 | > 100 | 15.3 | > 100 | -9.5 | > 100 |  |  |  |  | 
11 | Cn1nnc(O)c1C(=O)Nc1cc(C(F)(F)F)cc(C(F)(F)F)c1 | > 100 | 11.2 | > 100 | 13.1 | 58.5 |  | > 100 | 12.1 | > 100 |  |  |  |  | 
